Laboratory results published in ChEMBL document CHEMBL4270564, “Synergistic inhibition of the Hedgehog pathway by newly designed Smo and Gli antagonists bearing the isoflavone scaffold” (Eur J Med Chem, 2018).
Calls of active or inactive are those of the source. No cut-off for these calls is given here.

How the values were obtained:
Zinc finger protein GLI1 = molecular target: T1, Zinc finger protein GLI1 (Mus musculus, UniProt P47806); experiment: Inhibition of Gli1 transcriptional activity in mouse embroyonic fibroblasts after 24 hrs by renilla luciferase reporter gene assay
T1 sequence (P47806 whole entry): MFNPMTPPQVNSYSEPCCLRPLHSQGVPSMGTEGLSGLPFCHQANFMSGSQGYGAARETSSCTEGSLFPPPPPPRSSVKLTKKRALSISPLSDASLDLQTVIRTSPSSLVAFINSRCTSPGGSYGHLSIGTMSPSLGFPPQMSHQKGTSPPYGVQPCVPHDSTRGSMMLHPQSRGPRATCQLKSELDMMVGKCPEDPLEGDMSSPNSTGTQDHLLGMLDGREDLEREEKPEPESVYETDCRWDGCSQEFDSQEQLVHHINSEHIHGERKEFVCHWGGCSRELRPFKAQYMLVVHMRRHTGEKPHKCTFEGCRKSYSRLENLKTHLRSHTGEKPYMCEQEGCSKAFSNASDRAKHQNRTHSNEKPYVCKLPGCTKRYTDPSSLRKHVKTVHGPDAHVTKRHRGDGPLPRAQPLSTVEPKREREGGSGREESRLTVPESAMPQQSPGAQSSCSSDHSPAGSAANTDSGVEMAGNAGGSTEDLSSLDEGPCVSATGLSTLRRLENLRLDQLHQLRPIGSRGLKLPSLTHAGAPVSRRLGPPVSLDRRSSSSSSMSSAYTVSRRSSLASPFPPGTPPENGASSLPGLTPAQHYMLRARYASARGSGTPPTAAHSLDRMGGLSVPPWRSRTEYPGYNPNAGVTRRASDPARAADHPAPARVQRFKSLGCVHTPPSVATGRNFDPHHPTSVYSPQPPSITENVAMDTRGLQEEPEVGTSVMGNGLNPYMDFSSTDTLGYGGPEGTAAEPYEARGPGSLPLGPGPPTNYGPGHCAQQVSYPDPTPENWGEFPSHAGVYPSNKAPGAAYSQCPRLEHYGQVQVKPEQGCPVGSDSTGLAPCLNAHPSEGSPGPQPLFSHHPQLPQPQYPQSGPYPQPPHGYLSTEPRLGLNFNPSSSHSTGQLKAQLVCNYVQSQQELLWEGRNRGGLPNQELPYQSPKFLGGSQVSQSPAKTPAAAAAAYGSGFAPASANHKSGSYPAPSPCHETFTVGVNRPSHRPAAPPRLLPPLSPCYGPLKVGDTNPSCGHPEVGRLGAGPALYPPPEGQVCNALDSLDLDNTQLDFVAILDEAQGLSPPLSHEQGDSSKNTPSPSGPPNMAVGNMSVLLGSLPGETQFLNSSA
Summary of the method: (§1)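 Wild-type MEFs expressing ectopic Gli1 were transfected with 12XGliBS-Luc, pRL-TK Renilla and empty or Gli1 vector. They were exposed to rising compound concentrations for 24 h; DMSO-only controls. Luciferase/Renilla ratio; mean ± SD of three independent experiments.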

Protein smoothened = Protein smoothened (Mus musculus, UniProt P56726); experiment: Antagonist activity at smo in SAG-treated mouse Light2 cells after 48 hrs by renilla luciferase reporter gene assay; format: functional
Sequence of Protein smoothened (P56726 whole entry): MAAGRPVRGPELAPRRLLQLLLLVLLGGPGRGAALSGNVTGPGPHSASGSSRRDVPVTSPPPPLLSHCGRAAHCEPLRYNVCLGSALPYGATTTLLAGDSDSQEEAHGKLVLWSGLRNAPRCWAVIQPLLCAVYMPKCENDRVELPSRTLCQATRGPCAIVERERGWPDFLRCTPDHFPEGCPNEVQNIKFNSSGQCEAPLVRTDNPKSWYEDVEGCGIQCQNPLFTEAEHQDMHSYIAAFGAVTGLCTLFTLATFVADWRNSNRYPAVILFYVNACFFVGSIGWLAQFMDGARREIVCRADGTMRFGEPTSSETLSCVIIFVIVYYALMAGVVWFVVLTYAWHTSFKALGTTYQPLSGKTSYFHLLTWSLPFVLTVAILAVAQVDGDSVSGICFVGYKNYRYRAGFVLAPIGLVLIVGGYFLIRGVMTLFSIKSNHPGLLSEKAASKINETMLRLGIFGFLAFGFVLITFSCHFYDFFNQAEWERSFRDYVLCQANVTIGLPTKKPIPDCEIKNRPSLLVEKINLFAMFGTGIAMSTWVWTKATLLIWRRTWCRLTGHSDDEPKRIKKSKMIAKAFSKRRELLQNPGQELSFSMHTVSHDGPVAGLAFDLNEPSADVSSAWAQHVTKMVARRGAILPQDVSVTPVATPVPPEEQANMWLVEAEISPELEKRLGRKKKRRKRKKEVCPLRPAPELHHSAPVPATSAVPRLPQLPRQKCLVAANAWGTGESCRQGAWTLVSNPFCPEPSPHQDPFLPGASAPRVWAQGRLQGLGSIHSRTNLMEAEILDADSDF
Summary of the method: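 NIH3T3 Shh-Light II cells carry a stable Gli-responsive firefly luciferase reporter plus pRL-TK Renilla. They were stimulated with SAG 200 nM and treated with compound for 48 h. Read-out was dual-luciferase, as the Luciferase/Renilla ratio. Mean ± SD of three independent experiments, each in triplicate.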

Medulloblastoma cell [1] = experiment: Synergistic growth inhibition of mouse Ptch+/- medulloblastoma cells at 0.25 uM after 72 hrs in presence of Gli inhibitor GlaB; format: functional; details: read-out: GI
Summary of the method: (§2)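 Freshly isolated Ptch+/- mouse medulloblastoma primary cells were held in short-term Neurobasal-A/B27 (minus vitamin A) culture. They were treated for 72 h with a binary combination of a Gli1 antagonist and a Smo antagonist, each at the stated concentration. Percent growth inhibition was reported.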

Medulloblastoma cell [2] = experiment: Growth inhibition of mouse Ptch+/- medulloblastoma cells at 1 uM after 72 hrs relative to control; format: functional; details: read-out: GI
Summary of the method: (§3)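 Primary medulloblastoma cells were freshly isolated from Ptch+/- mouse tumors. They were kept in short-term culture in Neurobasal Media-A with B27 minus vitamin A to retain Hh sensitivity. Cells were exposed to single compounds for 72 h, and percent growth inhibition was reported as mean ± SD.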

[3] = molecular target: T2, Zinc finger protein GLI1 (Mus musculus) (UniProt P47806); experiment: Inhibition of Gli1 transcriptional activity in Smo-/- mouse embroyonic fibroblasts up to 20 uM after 24 hrs by renilla luciferase reporter gene assay
T2 sequence (whole entry): T1 sequence (P47806 whole entry)
Summary of the method: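 Smo-/- MEFs were transfected with 12xGliBS-Luc and pRL-TK Renilla plus empty or Gli1 vector. They were treated with increasing concentrations of compound for 24 h; DMSO-only controls. Read-out was luciferase normalized to Renilla. Mean ± SD of three independent experiments; t-test versus DMSO.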

[4] = molecular target: Protein smoothened (Mus musculus) (UniProt P56726); experiment: Antagonist activity at smo in SuFu-/- mouse embroyonic fibroblasts assessed as downregulation of Gli2 mRNA levels after 48 hrs by qRT-PCR method; format: functional
Sequence of Protein smoothened (Mus musculus) (P56726 whole entry): as above
Summary of the method: (§4)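 SuFu-/- MEFs were grown in DMEM with 10% FBS, antibiotics and L-glutamine, then treated with compound for 48 h; DMSO-only controls. Gli1 and Gli2 mRNA were measured by qRT-PCR and normalized to HPRT. Mean ± SD of three independent experiments; Student's t-test versus DMSO.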

Medulloblastoma cell [5] = experiment: Growth inhibition of mouse Ptch+/- medulloblastoma cells at 0.5 uM after 72 hrs relative to control; format: functional; details: read-out: GI; summary of the method: as §3
Medulloblastoma cell [6] = experiment: Growth inhibition of mouse Ptch+/- medulloblastoma cells at 2 uM after 72 hrs relative to control; format: functional; details: read-out: GI
Medulloblastoma cell [7] = experiment: Synergistic growth inhibition of mouse Ptch+/- medulloblastoma cells at 0.5 uM after 72 hrs in presence of Gli inhibitor GlaB; format: functional; details: read-out: GI; summary of the method: as §2
Medulloblastoma cell [8] = experiment: Growth inhibition of mouse Ptch+/- medulloblastoma cells at 0.25 uM after 72 hrs relative to control; format: functional; details: read-out: GI; summary of the method: as §3
Medulloblastoma cell [9] = experiment: Growth inhibition of mouse Ptch+/- medulloblastoma cells at 0.125 uM after 72 hrs relative to control; format: functional; details: read-out: GI; summary of the method: as §3
[10] = molecular target: Protein smoothened (Mus musculus) (UniProt P56726); experiment: Antagonist activity at smo in SuFu-/- mouse embroyonic fibroblasts assessed as downregulation of Gli1 mRNA levels after 48 hrs by qRT-PCR method; format: functional; summary of the method: as §4
Medulloblastoma cell [11] = experiment: Synergistic growth inhibition of mouse Ptch+/- medulloblastoma cells at 0.125 uM after 72 hrs in presence of Gli inhibitor GlaB; format: functional; details: read-out: GI; summary of the method: as §2
MEF [12] = experiment: Downregulation of Gli1 levels in SuFu-/- mouse embroyonic fibroblasts up to 20 uM after 48 hrs by qRT-PCR
MEF [13] = experiment: Downregulation of Gli2 levels in SuFu-/- mouse embroyonic fibroblasts up to 20 uM after 48 hrs by qRT-PCR
[14] = molecular target: T2, Zinc finger protein GLI1 (Mus musculus); experiment: Inhibition of Gli1 transcriptional activity in mouse embroyonic fibroblasts up to 30 uM after 24 hrs by renilla luciferase reporter gene assay; summary of the method: as §1

COc1cc(OC)c2c(=O)c(-c3cccc(OCC=C(C)C)c3)coc2c1
IC50 (Zinc finger protein GLI1; read-out: IC50): > 20 µM
IC50 (Protein smoothened; read-out: IC50): > 30 µM

COc1cc(OC)c2c(=O)c(-c3ccc(OCc4ccc(C(F)(F)F)cc4)c(OC)c3)coc2c1
IC50 (Zinc finger protein GLI1; read-out: IC50): 55.3 µM
inhibition of growth at 0.25 µM (Medulloblastoma cell [1]): 53.1%
inhibition of growth at 1 µM (Medulloblastoma cell [2]): 51.8%
inhibition [3]: inactive
inhibition [4]: inactive
IC50 (Protein smoothened; read-out: IC50): 3.48 µM
inhibition of growth at 0.5 µM (Medulloblastoma cell [5]): 32.5%
inhibition of growth at 2 µM (Medulloblastoma cell [6]): 54.2%
inhibition of growth at 0.5 µM (Medulloblastoma cell [7]): 60.1%
inhibition of growth at 0.25 µM (Medulloblastoma cell [8]): 23.5%
inhibition of growth at 0.125 µM (Medulloblastoma cell [9]): 20.8%
inhibition [10]: inactive
inhibition of growth at 0.125 µM (Medulloblastoma cell [11]): 33.5%

COc1cc(OC)c2c(=O)c(-c3cccc(OCc4ccc(C(F)(F)F)cc4)c3)coc2c1
IC50 (Zinc finger protein GLI1; read-out: IC50): 26.7 µM
IC50 (Protein smoothened; read-out: IC50): 10.5 µM

COc1cc(OC)c2c(=O)c(-c3ccc(OC)c(OCc4ccc(C(N)=O)cc4)c3)coc2c1
IC50 (Zinc finger protein GLI1): Nd(Toxic)
IC50 (Protein smoothened; read-out: IC50): > 30 µM

COc1cc(OC)c2c(=O)c(-c3ccc(OC)c(OCC=C(C)C)c3)coc2c1
IC50 (Zinc finger protein GLI1; read-out: IC50): 5.7 µM
inhibition of growth at 1 µM (Medulloblastoma cell [2]): 35.6%
inhibition [3]: Active
IC50 (Protein smoothened; read-out: IC50): 2.87 µM
inhibition of growth at 0.5 µM (Medulloblastoma cell [5]): 29.2%
inhibition of growth at 2 µM (Medulloblastoma cell [6]): 55.4%
inhibition of growth at 0.25 µM (Medulloblastoma cell [8]): 26.3%
inhibition of growth at 0.125 µM (Medulloblastoma cell [9]): 5.9%
Activity (MEF [12]): Active
Activity (MEF [13]): Active

COc1cc(OC)c2c(=O)c(-c3ccc(OCc4ccccc4)c(OCc4ccccc4)c3)coc2c1
IC50 (Zinc finger protein GLI1; read-out: IC50): 57.7 µM
inhibition of growth at 0.25 µM (Medulloblastoma cell [1]): 63.4%
inhibition of growth at 1 µM (Medulloblastoma cell [2]): 61.2%
inhibition [3]: inactive
inhibition [4]: inactive
IC50 (Protein smoothened; read-out: IC50): 0.29 µM
inhibition of growth at 0.5 µM (Medulloblastoma cell [5]): 51.4%
inhibition of growth at 2 µM (Medulloblastoma cell [6]): 66.6%
inhibition of growth at 0.5 µM (Medulloblastoma cell [7]): 70%
inhibition of growth at 0.25 µM (Medulloblastoma cell [8]): 44.2%
inhibition of growth at 0.125 µM (Medulloblastoma cell [9]): 33.3%
inhibition [10]: inactive
inhibition of growth at 0.125 µM (Medulloblastoma cell [11]): 38.3%

COc1cc(OC)c2c(=O)c(-c3ccc(OC)c(OC/C=C(\C)CCC=C(C)C)c3)coc2c1
IC50 (Zinc finger protein GLI1; read-out: IC50): 21.2 µM
IC50 (Protein smoothened; read-out: IC50): 3.61 µM

COc1cc(OC)c2c(=O)c(-c3ccc(OCc4ccccc4)c(OC)c3)coc2c1
IC50 (Zinc finger protein GLI1; read-out: IC50): 39.2 µM
IC50 (Protein smoothened; read-out: IC50): 6.92 µM

COc1cc(OC)c2c(=O)c(-c3ccc(OC)c(OCc4ccc([N+](=O)[O-])cc4)c3)coc2c1
IC50 (Zinc finger protein GLI1): Nd(Toxic)
IC50 (Protein smoothened; read-out: IC50): > 30 µM

CS(=O)(=O)c1ccc(C(=O)Nc2ccc(Cl)c(-c3ccccn3)c2)c(Cl)c1
inhibition [14]: inactive

COc1cc(OC)c2c(=O)c(-c3cccc(O)c3)coc2c1
IC50 (Zinc finger protein GLI1): Nd(Toxic)
IC50 (Protein smoothened; read-out: IC50): > 30 µM

COC(=O)c1ccc(COc2cc(-c3coc4cc(OC)cc(OC)c4c3=O)ccc2OC)cc1
IC50 (Zinc finger protein GLI1): Nd(Toxic)
IC50 (Protein smoothened; read-out: IC50): > 30 µM

COc1cc(OC)c2c(=O)c(-c3ccc(OC)c(OCc4ccccc4)c3)coc2c1
IC50 (Zinc finger protein GLI1; read-out: IC50): 17.1 µM
IC50 (Protein smoothened; read-out: IC50): 3.72 µM

COc1cc(OC)c2c(=O)c(-c3ccc(OCC=C(C)C)c(OC)c3)coc2c1
IC50 (Zinc finger protein GLI1; read-out: IC50): 10.7 µM
IC50 (Protein smoothened; read-out: IC50): 6.97 µM

COc1cc(OC)c2c(=O)c(-c3ccc(OC)c(OCc4ccc(C(F)(F)F)cc4)c3)coc2c1
IC50 (Zinc finger protein GLI1; read-out: IC50): 11.5 µM
inhibition of growth at 1 µM (Medulloblastoma cell [2]): 50.9%
inhibition [3]: Active
IC50 (Protein smoothened; read-out: IC50): 2.58 µM
inhibition of growth at 0.5 µM (Medulloblastoma cell [5]): 44.5%
inhibition of growth at 2 µM (Medulloblastoma cell [6]): 54%
inhibition of growth at 0.25 µM (Medulloblastoma cell [8]): 40.6%
inhibition of growth at 0.125 µM (Medulloblastoma cell [9]): 37.7%
Activity (MEF [12]): Active
Activity (MEF [13]): Active

COc1cc(OC)c2c(=O)c(-c3ccc(OC)c(OCc4ccc(C#N)cc4)c3)coc2c1
IC50 (Zinc finger protein GLI1): Nd(Toxic)
IC50 (Protein smoothened; read-out: IC50): 16 µM

COc1cc(OC)c2c(=O)c(-c3ccc(OCC=C(C)C)c(OCC=C(C)C)c3)coc2c1
inhibition of growth at 1 µM (Medulloblastoma cell [2]): 55.9%
inhibition of growth at 0.5 µM (Medulloblastoma cell [5]): 46.6%
inhibition of growth at 2 µM (Medulloblastoma cell [6]): 65.1%
inhibition of growth at 0.25 µM (Medulloblastoma cell [8]): 42.4%
inhibition of growth at 0.125 µM (Medulloblastoma cell [9]): 28.6%

COc1cc(OC)c2c(=O)c(-c3ccc(OC/C=C(\C)CCC=C(C)C)c(OC)c3)coc2c1
IC50 (Zinc finger protein GLI1): Nd(Toxic)
IC50 (Protein smoothened): Nd(Toxic)
